Data published in ChEMBL document CHEMBL2407018, “Luteolin suppresses the differentiation of THP-1 cells through the Inhibition of NOX2 mRNA expression and the membrane translocation of p47phox” (J Nat Prod, 2013).
Activity calls are given as the source filed them. No cut-off for these calls is given here.

What was measured:
[1] = biological target: T1, NADPH oxidase 2 (Homo sapiens) (UniProt P04839); assay: Inhibition of NOX2 in human THP1 cells assessed as downregulation of TPA-induced CD36 mRNA expression at 20 uM incubated for 1 hr prior to TPA challenge measured after 24 hrs by RT-PCR analysis; type: cell-based; details: THP-1
T1 sequence (whole entry): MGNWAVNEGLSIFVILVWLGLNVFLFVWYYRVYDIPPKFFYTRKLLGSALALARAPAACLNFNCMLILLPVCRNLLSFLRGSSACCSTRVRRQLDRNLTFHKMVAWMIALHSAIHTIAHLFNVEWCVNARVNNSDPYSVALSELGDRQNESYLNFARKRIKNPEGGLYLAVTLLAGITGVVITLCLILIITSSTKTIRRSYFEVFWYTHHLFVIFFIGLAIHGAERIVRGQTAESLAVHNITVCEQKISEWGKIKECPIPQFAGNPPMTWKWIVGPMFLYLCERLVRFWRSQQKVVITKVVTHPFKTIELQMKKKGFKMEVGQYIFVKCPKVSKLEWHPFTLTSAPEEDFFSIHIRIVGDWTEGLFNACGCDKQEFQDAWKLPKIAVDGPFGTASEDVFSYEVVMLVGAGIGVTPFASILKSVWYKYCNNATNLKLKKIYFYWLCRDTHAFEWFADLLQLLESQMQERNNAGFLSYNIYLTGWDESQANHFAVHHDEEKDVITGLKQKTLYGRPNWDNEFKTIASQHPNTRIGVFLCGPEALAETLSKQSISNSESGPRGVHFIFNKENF
In short: (§1)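 THP-1 cells grown in RPMI1640 with 10% heat-inactivated FCS and penicillin/streptomycin at 37 °C, 5% CO2. Seeded at 2 × 10^6 cells per 3.5 cm dish. Compound added 1 h before 100 nM TPA for 24 h. Cells scraped, washed in cold PBS, lysed in TRIzol for total RNA. Transcripts measured by RT-PCR and normalized to 18s rRNA.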

[2] = test system: THP-1; assay: Downregulation of TPA-induced NOX2 mRNA expression in human THP1 cells at 20 uM incubated for 1 hr prior to TPA challenge measured after 24 hrs by RT-PCR analysis; type: functional, cell-based
In short: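 THP-1 cells in RPMI1640 with 10% FCS, 2 × 10^6 cells per 3.5 cm dish, pretreated 1 h, then 100 nM TPA for 24 h. Total RNA extracted in TRIzol, NOX2 measured by RT-PCR and normalized to 18s rRNA.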

[3] = biological target: T1, NADPH oxidase 2 (Homo sapiens); assay: Inhibition of NOX2 in human THP1 cells assessed as downregulation of TPA-induced CD14 mRNA expression at 20 uM incubated for 1 hr prior to TPA challenge measured after 24 hrs by RT-PCR analysis; type: cell-based; details: THP-1; in short: as §1
[4] = biological target: T1, NADPH oxidase 2 (Homo sapiens); assay: Inhibition of NOX2 in human THP1 cells assessed as downregulation of TPA-induced CD11b mRNA expression at 20 uM incubated for 1 hr prior to TPA challenge measured after 24 hrs by RT-PCR analysis; type: cell-based; details: THP-1; in short: as §1
[5] = biological target: T1, NADPH oxidase 2 (Homo sapiens); assay: Inhibition of NOX2 in human THP1 cells assessed as suppression of TPA-induced cell adhesion at 20 uM incubated for 1 hr prior to TPA challenge measured after 24 hrs by microscopic analysis; type: cell-based; details: THP-1
In short: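 THP-1 cells at 2 × 10^6 per 3.5 cm dish in RPMI1640 with 10% FCS. Exposed to compound for 1 h, then to 100 nM TPA for 24 h. Dishes washed three times with PBS and the remaining adherent cells inspected by microscope.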

[6] = biological target: T1, NADPH oxidase 2 (Homo sapiens); assay: Inhibition of NOX2 in human THP1 cells assessed as suppression of TPA-induced membrane translocation of p47phox at 20 uM incubated for 1 hr prior to TPA challenge measured after 12 hrs by Western blot analysis; type: cell-based; details: THP-1
In short: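 Cells pretreated 1 h, then 100 nM TPA for 12 h. Lysed in digitonin buffer B (pH 7.5); after 12000g for 15 min the pellet was solubilized in buffer B with 1% Triton X-100 to give the membrane fraction. 20 μg protein run on 12% SDS-PAGE, blotted for p47phox.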

[7] = biological target: T1, NADPH oxidase 2 (Homo sapiens); assay: Inhibition of NOX2 in human THP1 cells assessed as suppression of TPA-induced intracellular ROS accumulation at 20 uM incubated for 1 hr prior to TPA challenge measured after 24 hrs by flow cytometric analysis; type: cell-based; details: THP-1
In short: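 THP-1 cells pretreated 1 h, then 100 nM TPA for 24 h. Cells scraped, stained 20 min with 10 μM carboxy-H2DCFDA in PBS with […] in a 5% CO2 incubator, and washed three times in ice-cold PBS. DCF fluorescence read by flow cytometry.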

[8] = test system: THP-1; assay: Inhibition of TPA-induced MEK/ERK phosphorylation in human THP1 cells at 20 uM incubated for 1 hr prior to TPA challenge measured after 15 mins by Western blot analysis; type: cell-based
In short: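 THP-1 cells pretreated 1 h, then 100 nM TPA for 15 min. Lysed in buffer A (Tris pH 7.4 with phosphatase inhibitors, 1% Triton X-100). 20 μg protein run on 12% SDS-PAGE and PVDF, probed for phospho- and total MEK and ERK (1:1000) with biotin secondary and ABC detection.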

[9] = biological target: T1, NADPH oxidase 2 (Homo sapiens); assay: Inhibition of NOX2 in human THP1 cells assessed as downregulation of TPA-induced CD36 mRNA expression at 0.2 to 2 uM incubated for 1 hr prior to TPA challenge measured after 24 hrs by RT-PCR analysis; type: cell-based; details: THP-1
In short: (§2)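 THP-1 cells, 2 × 10^6 per 3.5 cm dish, pretreated 1 h with 0.2, 2 or 20 μM, then 100 nM TPA for 24 h. Cells scraped and washed in cold PBS, TRIzol RNA extracted. CD11b, CD14 and CD36 transcripts measured by RT-PCR and normalized to 18s rRNA.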

[10] = biological target: T1, NADPH oxidase 2 (Homo sapiens); assay: Inhibition of NOX2 in human THP1 cells assessed as downregulation of TPA-induced CD14 mRNA expression at 0.2 to 2 uM incubated for 1 hr prior to TPA challenge measured after 24 hrs by RT-PCR analysis; type: cell-based; details: THP-1; in short: as §2
[11] = biological target: T1, NADPH oxidase 2 (Homo sapiens); assay: Inhibition of NOX2 in human THP1 cells assessed as downregulation of TPA-induced CD11b mRNA expression at 0.2 to 2 uM incubated for 1 hr prior to TPA challenge measured after 24 hrs by RT-PCR analysis; type: cell-based; details: THP-1; in short: as §2

| SMILES | inhibition [1] | Activity [2] | inhibition [3] | inhibition [4] | inhibition [5] | inhibition [6] | inhibition [7] | inhibition [8] | inhibition [9] | inhibition [10] | inhibition [11] |
| --- | --- | --- | --- | --- | --- | --- | --- | --- | --- | --- | --- |
| O=c1cc(-c2cc(O)c(O)c(O)c2)oc2cc(O)cc(O)c12 | inactive | inactive | inactive | inactive | inactive | inactive |  |  |  |  |  |
| O=c1cc(-c2ccc(O)c(O)c2)oc2cc(O)cc(O)c12 | Active | Active | Active | Active | Active | Active | Active | inactive | inactive | inactive | inactive |
| O=c1cc(-c2ccccc2)oc2cc(O)cc(O)c12 | Active |  | Active | Active | Active |  |  |  |  |  |  |
| O=c1cc(-c2ccc(O)cc2)oc2cc(O)cc(O)c12 | Active |  | Active | Active | Active |  |  |  |  |  |  |
